In brackets after ≈: the same amount, converted by molar mass.
How the values were obtained:
Type in all cases: functional
Aspergillus fumigatus = test: Antifungal activity against Aspergillus fumigatus after 48 to 72 hrs by broth microdilution method
In short: (§1)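 Test compounds were prepared as 10 mg/ml DMSO stocks and serially diluted twofold in Sabouraud's dextrose broth over 500, 250, 125, 62.5, 31.25, 16, 8, 4, 2 and 1, alongside fluconazole as reference. Plates were inoculated with 1–5 × 10⁴ cfu/ml and held at 25 °C for 48–72 h. The MIC was the lowest concentration showing no visible growth.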

Escherichia coli = test: Antibacterial activity against Escherichia coli MTCC 1089 after 18 hrs by broth microdilution method; details: MTCC 1089, 18 h
Bacillus subtilis = test: Antibacterial activity against Bacillus subtilis MTCC 297 after 18 hrs by broth microdilution method; details: MTCC 297, 18 h
Enterococcus faecalis = test: Antibacterial activity against Streptococcus faecalis MTCC 3382 after 18 hrs by broth microdilution method; details: MTCC 3382, 18 h
Staphylococcus aureus = test: Antibacterial activity against Staphylococcus aureus MTCC 3160 after 18 hrs by broth microdilution method; details: MTCC 3160, 18 h
Fusarium oxysporum = test: Antifungal activity against Fusarium oxysporum after 48 to 72 hrs by broth microdilution method; in short: as §1
Penicillium chrysogenum = test: Antifungal activity against Penicillium chrysogenum after 48 to 72 hrs by broth microdilution method; in short: as §1
Pseudomonas aeruginosa = test: Antibacterial activity against Pseudomonas aeruginosa MTCC 1034 after 18 hrs by broth microdilution method; details: MTCC 1034, 18 h
Mucor = test: Antifungal activity against Mucor fuscus after 48 to 72 hrs by broth micro dilution method; in short: as §1
Aspergillus niger = test: Antifungal activity against Aspergillus niger after 48 to 72 hrs by broth microdilution method; in short: as §1
Candida albicans = test: Antifungal activity against Candida albicans after 48 to 72 hrs by broth microdilution method; in short: as §1
Klebsiella pneumoniae = test: Antibacterial activity against Klebsiella pneumoniae MTCC 3384 after 18 hrs by broth microdilution method; details: MTCC 3384, 18 h

MIC (Aspergillus fumigatus) [µg/mL] | MIC (Escherichia coli) [µg/mL] | MIC (Bacillus subtilis) [µg/mL] | MIC (Enterococcus faecalis) [µg/mL] | MIC (Staphylococcus aureus) [µg/mL] | MIC (Fusarium oxysporum) [µg/mL] | MIC (Penicillium chrysogenum) [µg/mL] | MIC (Pseudomonas aeruginosa) [µg/mL] | MIC (Mucor) [µg/mL] | MIC (Aspergillus niger) [µg/mL] | MIC (Candida albicans) [µg/mL] | MIC (Klebsiella pneumoniae) [µg/mL] | Compound
> 500 | > 500 | > 500 | 1 (≈ 2.23 µM) | 16 (≈ 35.6 µM) | 1 (≈ 2.23 µM) | 16 (≈ 35.6 µM) | 1 (≈ 2.23 µM) | 250 (≈ 556 µM) | > 500 | 125 (≈ 278 µM) | 1 (≈ 2.23 µM) | Cc1cc2oc(=O)cc(CN=[N+]=[N-])c2cc1S(=O)(=O)Nc1ccc(Br)cc1
16 (≈ 39.5 µM) | > 500 | 16 (≈ 39.5 µM) | 8 (≈ 19.8 µM) | 1 (≈ 2.47 µM) | 1 (≈ 2.47 µM) | 2 (≈ 4.94 µM) | 1 (≈ 2.47 µM) | > 500 | 31.2 (≈ 77.2 µM) | > 500 | 4 (≈ 9.88 µM) | Cc1cc2oc(=O)cc(CN=[N+]=[N-])c2cc1S(=O)(=O)Nc1cccc(Cl)c1
> 500 | > 500 | 250 (≈ 556 µM) | 4 (≈ 8.89 µM) | 4 (≈ 8.89 µM) | 1 (≈ 2.22 µM) | 125 (≈ 278 µM) | 8 (≈ 17.8 µM) | 8 (≈ 17.8 µM) | 62.5 (≈ 139 µM) | 16 (≈ 35.6 µM) | 16 (≈ 35.6 µM) | Cc1cc2oc(=O)cc(CN=[N+]=[N-])c2cc1S(=O)(=O)Nc1ccc(Cl)cc1[N+](=O)[O-]
125 (≈ 309 µM) | > 500 | 16 (≈ 39.5 µM) | 4 (≈ 9.88 µM) | 8 (≈ 19.8 µM) | 1 (≈ 2.47 µM) | 16 (≈ 39.5 µM) | 1 (≈ 2.47 µM) | 16 (≈ 39.5 µM) | 31.2 (≈ 77.2 µM) | 8 (≈ 19.8 µM) | 1 (≈ 2.47 µM) | Cc1cc2oc(=O)cc(CN=[N+]=[N-])c2cc1S(=O)(=O)Nc1ccc(Cl)cc1
8 (≈ 18.6 µM) | 125 (≈ 291 µM) | 4 (≈ 9.32 µM) | 4 (≈ 9.32 µM) | 16 (≈ 37.3 µM) | 2 (≈ 4.66 µM) | 2 (≈ 4.66 µM) | 125 (≈ 291 µM) | 2 (≈ 4.66 µM) | 4 (≈ 9.32 µM) | 16 (≈ 37.3 µM) | 31.2 (≈ 72.8 µM) | Cc1cc([N+](=O)[O-])ccc1NS(=O)(=O)c1cc2c(CN=[N+]=[N-])cc(=O)oc2cc1C

The next lines start with the compound.

Compound | MIC (Aspergillus fumigatus) [µg/mL] | MIC (Escherichia coli) [µg/mL] | MIC (Bacillus subtilis) [µg/mL] | MIC (Enterococcus faecalis) [µg/mL] | MIC (Staphylococcus aureus) [µg/mL] | MIC (Fusarium oxysporum) [µg/mL] | MIC (Penicillium chrysogenum) [µg/mL] | MIC (Pseudomonas aeruginosa) [µg/mL] | MIC (Mucor) [µg/mL] | MIC (Aspergillus niger) [µg/mL] | MIC (Candida albicans) [µg/mL] | MIC (Klebsiella pneumoniae) [µg/mL]
Cc1cc2oc(=O)cc(CN=[N+]=[N-])c2cc1S(=O)(=O)Nc1ccccc1[N+](=O)[O-] | 8 (≈ 19.3 µM) | > 500 | 62.5 (≈ 150 µM) | 1 (≈ 2.41 µM) | 1 (≈ 2.41 µM) | 1 (≈ 2.41 µM) | 4 (≈ 9.63 µM) | 4 (≈ 9.63 µM) | 8 (≈ 19.3 µM) | 8 (≈ 19.3 µM) | 250 (≈ 602 µM) | 16 (≈ 38.5 µM)
Cc1cc2oc(=O)cc(CN=[N+]=[N-])c2cc1S(=O)(=O)Nc1ccc(Cl)cc1Cl | 250 (≈ 569 µM) | > 500 | 250 (≈ 569 µM) | 1 (≈ 2.28 µM) | 31.2 (≈ 71.1 µM) | 1 (≈ 2.28 µM) | 62.5 (≈ 142 µM) | 2 (≈ 4.55 µM) | 16 (≈ 36.4 µM) | 250 (≈ 569 µM) | 8 (≈ 18.2 µM) | 2 (≈ 4.55 µM)
Cc1ccc(NS(=O)(=O)c2cc3c(CN=[N+]=[N-])cc(=O)oc3cc2C)cc1Cl | 16 (≈ 38.2 µM) | > 500 | 4 (≈ 9.55 µM) | 8 (≈ 19.1 µM) | 8 (≈ 19.1 µM) | 1 (≈ 2.39 µM) | 4 (≈ 9.55 µM) | 1 (≈ 2.39 µM) | 16 (≈ 38.2 µM) | 16 (≈ 38.2 µM) | 31.2 (≈ 74.6 µM) | 8 (≈ 19.1 µM)
Cc1cc2oc(=O)cc(CN=[N+]=[N-])c2cc1S(=O)(=O)Nc1cc([N+](=O)[O-])ccc1Cl | 2 (≈ 4.45 µM) | > 500 | 125 (≈ 278 µM) | 2 (≈ 4.45 µM) | 2 (≈ 4.45 µM) | 1 (≈ 2.22 µM) | 125 (≈ 278 µM) | 2 (≈ 4.45 µM) | 62.5 (≈ 139 µM) | 8 (≈ 17.8 µM) | 4 (≈ 8.89 µM) | 62.5 (≈ 139 µM)
Cc1cc2oc(=O)cc(CN=[N+]=[N-])c2cc1S(=O)(=O)Nc1cccc([N+](=O)[O-])c1 | 8 (≈ 19.3 µM) | 125 (≈ 301 µM) | 8 (≈ 19.3 µM) | 8 (≈ 19.3 µM) | 4 (≈ 9.63 µM) | 2 (≈ 4.81 µM) | 2 (≈ 4.81 µM) | 125 (≈ 301 µM) | 4 (≈ 9.63 µM) | 8 (≈ 19.3 µM) | 16 (≈ 38.5 µM) | 125 (≈ 301 µM)
Cc1cc2oc(=O)cc(CN=[N+]=[N-])c2cc1S(=O)(=O)Nc1ccc([N+](=O)[O-])cc1 | 250 (≈ 602 µM) | 250 (≈ 602 µM) | 125 (≈ 301 µM) | 4 (≈ 9.63 µM) | 2 (≈ 4.81 µM) | 1 (≈ 2.41 µM) | 62.5 (≈ 150 µM) | 1 (≈ 2.41 µM) | 8 (≈ 19.3 µM) | 62.5 (≈ 150 µM) | 62.5 (≈ 150 µM) | 2 (≈ 4.81 µM)
Cc1cc2oc(=O)cc(CN=[N+]=[N-])c2cc1S(=O)(=O)Nc1ccc(Cl)c(Cl)c1 | 31.2 (≈ 71.1 µM) | > 500 | 2 (≈ 4.55 µM) | 16 (≈ 36.4 µM) | 4 (≈ 9.11 µM) | 1 (≈ 2.28 µM) | 2 (≈ 4.55 µM) | 8 (≈ 18.2 µM) | 31.2 (≈ 71.1 µM) | 16 (≈ 36.4 µM) | 16 (≈ 36.4 µM) | 1 (≈ 2.28 µM)
Cc1cc2oc(=O)cc(CN=[N+]=[N-])c2cc1S(=O)(=O)Nc1ccccc1Cl | 31.2 (≈ 77.2 µM) | > 500 | 125 (≈ 309 µM) | 1 (≈ 2.47 µM) | 1 (≈ 2.47 µM) | 4 (≈ 9.88 µM) | 31.2 (≈ 77.2 µM) | 31.2 (≈ 77.2 µM) | 16 (≈ 39.5 µM) | 62.5 (≈ 154 µM) | 62.5 (≈ 154 µM) | 1 (≈ 2.47 µM)
Cc1cc2oc(=O)cc(CN=[N+]=[N-])c2cc1S(=O)(=O)Nc1cccc2ccccc12 | 2 (≈ 4.76 µM) | > 500 | > 500 | 2 (≈ 4.76 µM) | 16 (≈ 38.1 µM) | 1 (≈ 2.38 µM) | 16 (≈ 38.1 µM) | 8 (≈ 19 µM) | 31.2 (≈ 74.3 µM) | 1 (≈ 2.38 µM) | 8 (≈ 19 µM) | 1 (≈ 2.38 µM)
Cc1ccc(NS(=O)(=O)c2cc3c(CN=[N+]=[N-])cc(=O)oc3cc2C)c([N+](=O)[O-])c1 | 125 (≈ 291 µM) | 250 (≈ 582 µM) | 250 (≈ 582 µM) | 1 (≈ 2.33 µM) | 16 (≈ 37.3 µM) | 1 (≈ 2.33 µM) | 31.2 (≈ 72.8 µM) | 16 (≈ 37.3 µM) | 62.5 (≈ 146 µM) | 31.2 (≈ 72.8 µM) | 16 (≈ 37.3 µM) | 4 (≈ 9.32 µM)

— ChEMBL document CHEMBL1154876, “Synthesis and antimicrobial studies on novel sulfonamides containing 4-azidomethyl coumarin” (2010)
